Consider 36 molecules from ChEMBL document CHEMBL4346698, “Discovery and optimization of thienopyridine derivatives as novel urea transporter inhibitors” (Eur J Med Chem, 2019).

Structures are written as SMILES. Active and inactive are the calls of the source. The calls are words filed in the database; no cut-off is given here.

The IC50 is the concentration at which inhibition is half-maximal.

The first experiment deals with T1, Urea transporter 1 (Homo sapiens, UniProt Q13336).
T1 sequence (Q13336 whole entry): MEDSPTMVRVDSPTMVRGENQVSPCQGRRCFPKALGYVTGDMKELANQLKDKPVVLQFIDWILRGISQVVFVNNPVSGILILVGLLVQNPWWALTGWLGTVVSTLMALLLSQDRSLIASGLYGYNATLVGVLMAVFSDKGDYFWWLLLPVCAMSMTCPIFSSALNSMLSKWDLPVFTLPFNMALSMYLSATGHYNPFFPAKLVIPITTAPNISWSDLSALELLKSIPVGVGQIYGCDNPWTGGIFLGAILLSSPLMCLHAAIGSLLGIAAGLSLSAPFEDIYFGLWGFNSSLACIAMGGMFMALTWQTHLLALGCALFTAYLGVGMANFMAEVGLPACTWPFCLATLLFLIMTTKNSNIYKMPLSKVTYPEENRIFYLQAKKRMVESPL
Description: Inhibition of urea transporter B in human erythrocytes incubated for 6 mins by spectrophotometric analysis based erythrocyte lysis assay. Format: cell-based.
In the case of `CC(=O)c1sc2nc3ccc(C)cc3cc2c1N`, half-maximal inhibition (IC50) required 1.72 µM.

The target in the next experiment is T2, Urea transporter 1 (Rattus norvegicus, UniProt P97689).
T2 sequence (P97689 whole entry): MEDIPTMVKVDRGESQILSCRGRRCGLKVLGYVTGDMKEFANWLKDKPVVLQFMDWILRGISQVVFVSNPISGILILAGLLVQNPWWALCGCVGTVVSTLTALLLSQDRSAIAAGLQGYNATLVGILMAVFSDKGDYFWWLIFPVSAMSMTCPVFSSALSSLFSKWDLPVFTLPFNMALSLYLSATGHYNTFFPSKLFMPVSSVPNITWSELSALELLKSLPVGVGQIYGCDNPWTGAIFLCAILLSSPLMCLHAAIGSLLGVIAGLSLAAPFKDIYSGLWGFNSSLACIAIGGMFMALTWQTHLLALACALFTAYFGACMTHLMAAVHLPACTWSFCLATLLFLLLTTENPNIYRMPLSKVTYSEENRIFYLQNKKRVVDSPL
Description: Inhibition of urea transporter B in Sprague-Dawley rat erythrocytes incubated for 6 mins by spectrophotometric analysis based erythrocyte lysis assay. The format is cell-based. The procedure, abridged: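 Blood came from 8-week-old male SD rats. Erythrocytes were held at 2% hematocrit in hyperosmolar PBS with 1.25 M urea and 5 mM glucose for 2 h at ambient temperature. Compound in DMSO was added for 6 min, then the cells were diluted 1:10 into isotonic PBS. Lysis was read as A710 within 5 min and normalised to same-plate no-lysis (isotonic PBS) and full-lysis (water) controls.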
`COC(=O)c1sc2nc(C)c([N+](=O)[O-])cc2c1N`: the IC50 was over 10 µM.

`COc1ccc2nc3sc(C(=O)N4CCOCC4)c(N)c3cc2c1` had an IC50 of over 10 µM.

The molecule `COc1ccc2nc3sc(C(=O)O)c(N)c3cc2c1` displayed an IC50 of over 10 µM.

In turn, `COc1ccc2nc3sc(C(N)=O)c(N)c3cc2c1` registered an IC50 of over 10 µM.

For `CCOC(=O)c1sc2nc3ccc(OC)cc3cc2c1N`, the IC50 was over 10 µM.

`COC(=O)c1sc2nc3ccc(Br)cc3cc2c1N` returned an IC50 of 0.27 µM.

`CC(=O)c1sc2nc3ccc(C)cc3cc2c1N` had an IC50 of 3.51 µM.

`COC(=O)c1sc2nc(C)c(Br)cc2c1N` gave an IC50 of 8.47 µM. Against the preceding molecule, the IC50 is about 2.4-fold higher.

Molecule `CNC(=O)c1cc2c(N)c(C(=O)OC)sc2nc1C` gave an IC50 of over 10 µM.

In turn, `COc1ccc2nc3sc(S(=O)(=O)N(C)C)c(N)c3cc2c1` yielded an IC50 of over 10 µM.

Molecule `COC(=O)CNC(=O)c1sc2nc3ccc(OC)cc3cc2c1N` displayed an IC50 of over 10 µM.

`CCc1cc2c(N)c(C(=O)OC)sc2nc1C` returned an IC50 of 0.71 µM. This counts as sub-micromolar.

For the molecule `COC(=O)CC(=O)c1sc2nc3ccc(OC)cc3cc2c1N`, the IC50 is over 10 µM.

Regarding `COC(=O)c1sc2nc3ccc(F)cc3cc2c1N`, the IC50 came to 0.16 µM.

Molecule `COC(=O)c1sc2nc(C)c(N)cc2c1N` came in with an IC50 of 0.54 µM.

Molecule `COC(=O)c1sc2nc(C)c(NS(C)(=O)=O)cc2c1N` had an IC50 of 6.42 µM.

Consider `COC(=O)c1sc2nc(-c3ccccc3)ccc2c1N`, for which the IC50 is 3.36 µM. Against the preceding molecule, the IC50 is about 1.9-fold lower.

The molecule `COC(=O)c1sc2nc(C)c(N(C)C)cc2c1N` had an IC50 of 3.75 µM.

`COc1ccc2nc3sc(C(C)=O)c(N)c3cc2c1` showed an IC50 of 1.63 µM. Compared with the last molecule, the IC50 is about 2.3-fold lower.

Regarding `COC(=O)c1sc2nc(C(=O)N3CCOCC3)ccc2c1N`, the 50% inhibitory concentration (IC50) is over 10 µM.

`CNC(=O)c1sc2nc3ccc(OC)cc3cc2c1N` showed an IC50 of over 10 µM.

Consider `COC(=O)c1sc2nc(C)c(C(C)=O)cc2c1N`, for which the midpoint of inhibition, the IC50, lay at 0.91 µM.

`COC(=O)c1sc2nc(C)cc(C(F)(F)F)c2c1N` yielded an IC50 of 6.12 µM.

The molecule `COC(=O)c1sc2nc(C)c(NC(C)=O)cc2c1N` displayed a half-inhibitory concentration (IC50) of 3.47 µM.

Molecule `CCNC(=O)c1cc2c(N)c(C(=O)OC)sc2nc1C` came in with an IC50 of over 10 µM.

The molecule `COC(=O)c1sc2nc(C)cc(C)c2c1N` gave a concentration for half-maximal inhibition (IC50) of 2.54 µM.

`COC(=O)c1sc2nc3c(C)cc(C)cc3cc2c1N` displayed an IC50 of 0.61 µM.

Regarding `COC(=O)c1sc2nc(C)c(C(=O)N3CCOCC3)cc2c1N`, the IC50 was over 10 µM.

For `COC(=O)c1sc2nc3ccccc3cc2c1N`, inhibition was half-maximal at 0.22 µM (IC50).

`COC(=O)c1sc2nc(C)c(OC)cc2c1N`: the IC50 came to 5.46 µM.

`CCOC(=O)c1cnc2sc(C(=O)OC)c(N)c2c1` showed an IC50 of over 10 µM.

Molecule `COC(=O)c1sc2nc(C)c(F)cc2c1N` came in with a half-inhibitory concentration (IC50) of over 10 µM.

`COC(=O)c1sc2nc(C)ccc2c1N` showed an IC50 of 1.3 µM.

Molecule `COC(=O)c1sc2nc3ccc(OC)cc3cc2c1N` gave a concentration for half-maximal inhibition (IC50) of 0.22 µM.

In turn, `COC(=O)c1sc2nc(C)c(-c3ccccc3)cc2c1N` registered an IC50 of 3.29 µM.

The molecule `COC(=O)c1sc2nc3ccc(C)cc3cc2c1N` returned a half-maximal inhibitory concentration (IC50) of 0.23 µM.

The subject of the next experiment is Rattus norvegicus. Description: Diuretic activity in Sprague-Dawley rat assessed as increase in urine output at 100 mg/kg, sc measured after 10 hrs. The format is functional, organism-based. The gist of the method:
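SD rats housed in metabolic cages received a subcutaneous injection of 100 mg/kg in 40% 2-hydroxypropyl-β-cyclodextrin, with the vehicle alone as control. Urine output was collected for 10 h after dosing. n=5, mean + SD.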
On to `COC(=O)c1sc2nc(C)c(N)cc2c1N`, for which the outcome was Active.
